# This is a sample that favours compounds with a hit; in the whole collection about 3.9% have one here.
# tim10-1 inh: inhibits growth of tim10-1 mutant yeast; S. cerevisiae tim10-1 ts strain growth, BacTiter-Glo, 24 h; inhibition, % at 20 µM; 2.2% of 330,000 active; AID 463190;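 active = inhibition of at least 40%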;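 also: mutant grown at 25 °C; 0% = DMSO wells with yeast and 100% = wells holding no yeast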
# CHOP UPR activ: activators of apoptotic arm of unfolded protein response (CHOP); activation, % at 10 µM; 0.34% of 330,000 active; CHO-CHOP luciferase reporter, UPR activation, luminescence; percent of tunicamycin response over DMSO baseline; AID 449763;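 active = at 10 µM dose, activation of 40% or more, normalized to positive control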;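 also: 100% = tunicamycin at 10 µg/mL and 0% = DMSO alone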
#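 Evaluation: % reporter activation, DMSO baseline versus tunicamycin full activation; System: CHO-CHOP luciferase reporter cell line; Input: 500 cells/well; Incubation: 6 h compound treatment, 37 °C; Measured by: Steady-Glo luciferase luminescence; Dosing: one dose, 10 µM in 0.5% DMSO; Buffer or medium: F12 medium, 10% FBS; Benchmarks: positive tunicamycin 10 µg/mL, negative DMSO alone.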
# TIM10 inh: growth inhibitors of TIM10 yeast strain. S. cerevisiae TIM10 strain growth, BacTiter-Glo luminescence, 24 h. inhibition, % at 10 µM. 1.4% of 330,000 active. AID 463195;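 active = inhibition of 40% or more at the single tested concentration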;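 also: wild-type TIM10 isogenic control strain grown at permissive 25 °C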
# UPR XBP1 act: activators of adaptive arm of unfolded protein response (XBP1); AID 463104; CHO-XBP1 luciferase reporter, IRE1-XBP1 UPR activation, luminescence; percent of tunicamycin response, DMSO as zero; 0.33% of 330,000 active; activation, % at 20 µM;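 active = versus positive control, 20 µM dose yields 30% or more activation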;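 also: 100% = tunicamycin at 10 µg/mL and 0% = DMSO only wells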
#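 Signal: luciferase luminescence; Assay system: CHO-XBP1 luciferase reporter cells; Amount: one thousand reporter cells per well; Dosing: 20 µM single concentration, DMSO 1%; Benchmarks: high control tunicamycin 10 µg/mL final, low control DMSO vehicle only; Schedule: 6 h compound exposure at 37 °C, 5% CO2; Evaluation: percent activation relative to tunicamycin reference.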
# tim23-1 inh: tim23-1 yeast growth inhibition. S. cerevisiae tim23-1 growth, BacTiter-Glo luminescence, 24 h. inhibition, % at 20 µM. 1.3% of 330,000 active;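 active = growth inhibition of the mutant yeast at or above 50%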;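 also: temperature-sensitive mutant grown at 25 °C; plate controls were DMSO-treated mutant yeast for no effect and medium wells lacking yeast for full effect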
# tim23-1 confirm: confirmation of tim23-1 mutant yeast growth inhibitors; inhibition, % at 20 µM; shares compounds with tim23-1 inh; AID 463218; S. cerevisiae tim23-1 growth, BacTiter-Glo luminescence, 24 h; 83% of 4,400 active;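 active = inhibition above about 39% in either of two replicate wells at 20 µM, limit read from the data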;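 also: temperature-sensitive tim23-1 mutant grown at 25 °C; 0% = DMSO wells with yeast and 100% = medium wells without yeast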
# An asterisk follows results filed as active; / = no result shown.
SMILES,tim10-1 inh,CHOP UPR activ,TIM10 inh,UPR XBP1 act,tim23-1 inh,tim23-1 confirm
CC[n+]1c(/C=C/c2ccc(OC)c(OC)c2)ccc2ccccc21,-12,6,2,-6,5,/
COc1ccc(CCCC(=O)N/N=C/c2ccc(C)cc2)cc1,31,-1,0,-2,56*,51*
COC(=O)c1c(-c2ccc(S(C)(=O)=O)cc2)sc2ccc(OC)cc12,19,7,12,4,52*,43*
Cc1ccc(C)c(S(=O)(=O)N2CCN(C(=O)CSc3ccccc3F)CC2)c1,18,1,5,-4,31,/
CC(C)c1ccc(NC2CCCN(C(=O)CCc3cn[nH]c3)C2)cc1 (centres undefined),5,2,0,-4,11,/
Cc1cccc(Oc2sc(C(=O)c3ccccc3)c(N)c2C#N)c1,33,4,31,0,55*,42*
Cc1cccn2c(=O)c(/C=C(\C#N)C(=O)NCc3ccco3)c(N3CCCCCC3)nc12,31,0,17,-1,53*,48*
COc1ccc(C(=O)N/N=C/c2ccc3cccc(O)c3n2)cc1,-23,1,11,1,53*,54*
O=C(O)Cn1cnc2c(oc3ccccc32)c1=O,4,1,-2,-1,8,/
CCOC(=O)Cc1csc(NC(=O)c2cc(-c3ccncc3)nc3ccccc23)n1,39,-2,20,4,36,/
Nc1n[nH]c(C2CC2)c1N=Nc1ccc(Cl)c(Cl)c1,35,6,39,1,69*,9
O=C(Nc1c2c(nn1-c1ccccc1)CS(=O)C2)c1ccc2c(c1)OCO2 (centres undefined),-10,-1,3,-4,0,/
S=c1[nH]nc(-c2cccs2)n1/N=C/c1cn(-c2ccccc2)nc1-c1ccccc1,23,4,17,14,29,/
O=C(COc1ccc(Br)cc1Br)NC1CCCC1,-13,4,-20,5,-2,/
CCCC(=O)N1CCCC(c2nc(-c3cccc(OC)c3)no2)C1 (centres undefined),0,4,14,-3,12,/
CCCc1cc(=O)oc2cc(C)c(CN3CCCC3)c(O)c12,16,-1,33,0,59*,58*
Cc1ccc(/C=C(\NC(=O)c2ccc(C)cc2)c2nc(=S)[nH][nH]2)cc1,21,-2,28,-3,53*,36
CCCN(C(=O)c1ccc([N+](=O)[O-])c(C)c1)c1c(N)n(Cc2ccccc2)c(=O)[nH]c1=O,-1,-1,10,-2,53*,60*
COC(=O)c1sccc1NC(=S)NCc1ccc(Cl)cc1,27,1,39,1,62*,53*
OC(COc1ccc(Cl)c2ccccc12)CN1CCN(c2ccccn2)CC1 (centres undefined),1,-3,7,1,63*,4
N/C(=N\OC(=O)c1ccc2ccccc2c1)c1cccc([N+](=O)[O-])c1,35,7,26,3,2,/
CCCNC(=S)N1CCC(NC(=O)c2ccc(C)cc2)CC1,7,1,3,-1,15,/
CCCCCCCNC(=O)C1(CC2CC(c3ccc(Cl)cc3)=NO2)CCN(C(=O)OC(C)(C)C)CC1 (centres undefined),8,-1,-8,2,1,/
COc1ccccc1NC(=O)c1ccc(NC(=O)C2CC2C)cc1 (centres undefined),31,3,34,4,52*,48*
CN1CCN(S(=O)(=O)c2cccc(C(=O)N3CCN(c4ccccc4)CC3)c2)CC1,-23,1,-4,0,-10,/
SMILES,tim10-1 inh,CHOP UPR activ,TIM10 inh,UPR XBP1 act,tim23-1 inh,tim23-1 confirm
Cc1ccc(CSc2nc3ccccc3c(=O)n2C)cc1,-31,1,-34,-4,2,/
Fc1ccccc1NC(=S)NCCc1ccc(Cl)cc1,30,6,30,2,55*,55*
O=C(COC(=O)c1ccc(Br)c(S(=O)(=O)N2CCOCC2)c1)NC1CC1,1,1,1,1,0,/
O=C(NC(=S)N1CCCC1)c1ccccc1F,21,1,5,2,8,/
Cc1nn(-c2ccc(Cl)c(Cl)c2Cl)c(=O)c2ccccc12,40,1,8,-2,54*,46*
Cc1ccccc1[C@]1(C)ON(c2ccccc2C(F)(F)F)C1=O,9,8,31,7,53*,58*
COc1ccc(-c2csc(NS(=O)(=O)c3ccc([N+](=O)[O-])cc3)n2)cc1,17,2,3,-2,84*,9
CCSC(=O)NC1CCCCC1,2,0,14,-1,13,/
O=C(c1cc(Br)c(Br)s1)N1CCc2ccccc2C1,2,1,27,3,52*,53*
Oc1ccc(/C=N/Nc2cccc(Cl)n2)c(O)c1,-49,5,4,7,56*,44*
Cn1sccc1=O,30,16,10,-6,17,/
c1ccc(-n2nc3c(ccc4cnnc43)[nH]2)cc1,24,7,21,7,53*,50*
CCN1CCN(c2nc(-c3ccccc3)nc3ccccc23)CC1,12,0,5,1,-1,/
COc1cccc(-n2nnnc2SCC(=O)N2CCCc3ccccc32)c1,35,1,37,2,58*,54*
CC(=O)c1ccc(OCC(=O)OCC(=O)Nc2sccc2C(N)=O)cc1,-6,1,8,-2,10,/
C/C(=C\C(=O)c1ccc(C)cc1)Nc1cccc(O)c1,3,1,-3,1,51*,34
COC(CN1CCc2c(C)nc3c(C#N)cnn3c21)OC,13,0,6,1,14,/
CCC(C)Sc1nnc(NS(=O)(=O)Cc2ccccc2)s1 (centres undefined),4,1,1,-2,-7,/
COc1ccc(C(=O)NC2CCCc3c2cnn3-c2cc(F)cc(F)c2)c(OC)n1 (centres undefined),18,4,13,1,12,/
O=C1C(=O)N(C/C=C/c2ccccc2)c2ccccc21,23,1,15,22,76*,-19
COc1cccc2c1C(=O)c1c(O)c3c(c(O)c1C2=O)C[C@@](O)(C(=O)CO)C[C@@H]3O[C@H]1C[C@H](N)[C@H](O)[C@H](C)O1,11,-3,-6,-5,52*,44*
Cc1ccc(C(=O)O/N=C(\N)c2ccccn2)c(Cl)c1,36,-12,33,-13,51*,54*
Cc1c(OC(C)C(=O)NCc2ccccn2)ccc2c3c(c(=O)oc12)CCCC3 (centres undefined),9,-2,21,-3,23,/
COc1ccccc1NC(=S)N(Cc1ccccc1)Cc1ccccn1,17,3,31,-4,35,/

# Source: PubChem (Sanford-Burnham Center for Chemical Genomics)
